Data published in ChEMBL document CHEMBL3627681, “Synthesis and biological evaluation of 1,3-diaryl pyrazole derivatives as potential antibacterial and anti-inflammatory agents” (2015).
In brackets after ≈: the same amount, converted by molar mass.

Tests used:
[1] = tested on: Escherichia coli; assay: Antibacterial activity against Escherichia coli KCTC 1924 after 24 hrs by two-fold serial dilution method; assay type: functional; conditions: KCTC 1924, 24 h
How it was run: (§1)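 Broth microdilution in Mueller-Hinton broth over final concentrations of 64–0.5. Bacteria were grown to mid-log phase and diluted 1000-fold, then inoculated at 10⁵ CFU/mL. Compounds were dissolved in DMSO, with final DMSO at most 0.05%. Plates were incubated 24 h at 37 °C and growth read as absorbance at 650 nm. MIC is the concentration giving complete growth inhibition. Three independent runs.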

[2] = tested on: Candida albicans; assay: Antifungal activity against Candida albicans 7535 by two-fold serial dilution method; assay type: functional
[3] = tested on: Mus musculus; assay: Antiinflammatory activity in mouse assessed as inhibition of xylene-induced ear edema at 50 mg/kg, ip administered 30 mins before xylene challenge relative to control; assay type: functional
How it was run: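 Mice received compound freshly dissolved in DMSO, 50 mg/kg ip at 0.05 mL/20 g body weight; vehicle controls got DMSO alone. After 30 min, 20 µL xylene was applied to the right ear. After a further 30 min, 7 mm plugs were cut from treated and untreated ears and edema taken as their weight difference. Result is % edema reduction versus vehicle controls.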

[4] = tested on: Staphylococcus aureus; assay: Ratio of moxifloxacin MIC to compound MIC for quinolone-resistant Staphylococcus aureus CCARM 3519 after 24 hrs by two-fold serial dilution method; assay type: functional
[5] = tested on: Staphylococcus aureus; assay: Antibacterial activity against Staphylococcus aureus RN4220 after 24 hrs by two-fold serial dilution method; assay type: functional; conditions: RN4220, 24 h
How it was run: (§2)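 Broth microdilution in Mueller-Hinton broth. Bacteria grown to mid-log phase, diluted 1000-fold, and inoculated at 10⁵ CFU/mL. Test compounds in DMSO, final DMSO not above 0.05%, final concentrations 64-0.5 µg/mL. Incubation 24 h at 37 °C, growth read as absorbance at 650 nm. MIC taken as the lowest concentration giving complete growth inhibition. Run three times.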

[6] = tested on: Staphylococcus aureus; assay: Ratio of moxifloxacin MIC to compound MIC for quinolone-resistant Staphylococcus aureus CCARM 3505 after 24 hrs by two-fold serial dilution method; assay type: functional
[7] = tested on: Escherichia coli; assay: Antibacterial activity against Escherichia coli CCARM 1356 after 24 hrs by two-fold serial dilution method; assay type: functional; conditions: CCARM 1356, 24 h; how it was run: as §1
[8] = tested on: Staphylococcus aureus; assay: Antibacterial activity against Staphylococcus aureus 209 after 24 hrs by two-fold serial dilution method; assay type: functional; conditions: Staphylococcus aureus, 209, 24 h; how it was run: as §2
[9] = tested on: Staphylococcus aureus; assay: Antibacterial activity against quinolone-resistant Staphylococcus aureus CCARM 3519 after 24 hrs by two-fold serial dilution method; assay type: functional; conditions: CCARM 3519, 24 h; how it was run: as §2
[10] = tested on: Staphylococcus aureus; assay: Antibacterial activity against methicillin-resistant Staphylococcus aureus CCARM 3167 after 24 hrs by two-fold serial dilution method; assay type: functional; conditions: CCARM 3167, 24 h; how it was run: as §2
[11] = tested on: Staphylococcus aureus; assay: Antibacterial activity against quinolone-resistant Staphylococcus aureus CCARM 3505 after 24 hrs by two-fold serial dilution method; assay type: functional; conditions: CCARM 3505, 24 h; how it was run: as §2
[12] = tested on: Salmonella typhimurium; assay: Antibacterial activity against Salmonella typhimurium 2421 after 24 hrs by two-fold serial dilution method; assay type: functional, Salmonella enterica subsp. enterica serovar Typhimurium; conditions: Salmonella enterica, 2421, 24 h; how it was run: as §1
[13] = tested on: Staphylococcus aureus; assay: Antibacterial activity against Staphylococcus aureus 503 after 24 hrs by two-fold serial dilution method; assay type: functional; conditions: Staphylococcus aureus, 503, 24 h; how it was run: as §2
[14] = tested on: Streptococcus mutans; assay: Antibacterial activity against Streptococcus mutans 3065 after 24 hrs by two-fold serial dilution method; assay type: functional; conditions: Streptococcus mutans, 3065, 24 h; how it was run: as §1
[15] = tested on: Pseudomonas aeruginosa; assay: Antibacterial activity against Pseudomonas aeruginosa 2742 after 24 hrs by two-fold serial dilution method; assay type: functional; conditions: Pseudomonas aeruginosa, 2742, 24 h; how it was run: as §1
[16] = tested on: Pseudomonas aeruginosa; assay: Antibacterial activity against Pseudomonas aeruginosa 2004 after 24 hrs by two-fold serial dilution method; assay type: functional; conditions: Pseudomonas aeruginosa, 2004, 24 h; how it was run: as §1
[17] = tested on: Staphylococcus aureus; assay: Antibacterial activity against methicillin-resistant Staphylococcus aureus CCARM 3506 after 24 hrs by two-fold serial dilution method; assay type: functional; conditions: CCARM 3506, 24 h; how it was run: as §2
[18] = tested on: Staphylococcus aureus; assay: Ratio of gatifloxacin MIC to compound MIC for quinolone-resistant Staphylococcus aureus CCARM 3519 after 24 hrs by two-fold serial dilution method; assay type: functional
[19] = tested on: Escherichia coli; assay: Ratio of moxifloxacin MIC to compound MIC for Escherichia coli CCARM 1356 after 24 hrs by two-fold serial dilution method; assay type: functional
[20] = tested on: Staphylococcus aureus; assay: Ratio of gatifloxacin MIC to compound MIC for quinolone-resistant Staphylococcus aureus CCARM 3505 after 24 hrs by two-fold serial dilution method; assay type: functional
[21] = tested on: Escherichia coli; assay: Ratio of gatifloxacin MIC to compound MIC for Escherichia coli CCARM 1356 after 24 hrs by two-fold serial dilution method; assay type: functional
[22] = tested on: Staphylococcus aureus; assay: Ratio of oxacillin MIC to compound MIC for methicillin-resistant Staphylococcus aureus CCARM 3506 after 24 hrs by two-fold serial dilution method; assay type: functional
[23] = tested on: Staphylococcus aureus; assay: Ratio of norfloxacin MIC to compound MIC for methicillin-resistant Staphylococcus aureus CCARM 3506 after 24 hrs by two-fold serial dilution method; assay type: functional

SMILES	MIC [1] [µg/mL]	MIC [2] [µg/mL]	inhibition in vivo at 50 mg/kg [3] [%]	Ratio [4]	MIC [5] [µg/mL]	Ratio [6]	MIC [7] [µg/mL]	MIC [8] [µg/mL]	MIC [9] [µg/mL]	MIC [10] [µg/mL]	MIC [11] [µg/mL]	MIC [12] [µg/mL]	MIC [13] [µg/mL]	MIC [14] [µg/mL]	MIC [15] [µg/mL]	MIC [16] [µg/mL]	MIC [17] [µg/mL]	Ratio [18]	Ratio [19]	Ratio [20]	other results
Cc1ccc(-c2nn(-c3ccc([N+](=O)[O-])cc3[N+](=O)[O-])cc2/C=N/NC(=N)N)cc1	2 (≈ 4.9 µM)	2 (≈ 4.9 µM)	87.4	2	2 (≈ 4.9 µM)	2	4 (≈ 9.79 µM)	2 (≈ 4.9 µM)	2 (≈ 4.9 µM)	2 (≈ 4.9 µM)	2 (≈ 4.9 µM)	4 (≈ 9.79 µM)	2 (≈ 4.9 µM)	4 (≈ 9.79 µM)	> 64	> 64	2 (≈ 4.9 µM)	2			
COc1cccc(-c2nn(-c3ccc([N+](=O)[O-])cc3[N+](=O)[O-])cc2/C=N/NC(=N)N)c1	4 (≈ 9.43 µM)	2 (≈ 4.71 µM)	67.3		4 (≈ 9.43 µM)		8 (≈ 18.9 µM)	4 (≈ 9.43 µM)	4 (≈ 9.43 µM)	4 (≈ 9.43 µM)	4 (≈ 9.43 µM)	8 (≈ 18.9 µM)	4 (≈ 9.43 µM)	8 (≈ 18.9 µM)	> 64	> 64	2 (≈ 4.71 µM)		16		
N=C(N)N/N=C/c1cn(-c2ccc([N+](=O)[O-])cc2[N+](=O)[O-])nc1-c1ccc(Cl)cc1Cl	2 (≈ 4.32 µM)	2 (≈ 4.32 µM)	61.9		2 (≈ 4.32 µM)	2	8 (≈ 17.3 µM)	2 (≈ 4.32 µM)	2 (≈ 4.32 µM)	2 (≈ 4.32 µM)	2 (≈ 4.32 µM)	8 (≈ 17.3 µM)	2 (≈ 4.32 µM)	4 (≈ 8.63 µM)	> 64	> 64	2 (≈ 4.32 µM)	2	16	4	
Cc1ccc(-c2nn(-c3ccccc3)cc2/C=N/NC(=N)N)cc1	2 (≈ 6.28 µM)	2 (≈ 6.28 µM)	86.5		2 (≈ 6.28 µM)		8 (≈ 25.1 µM)	4 (≈ 12.6 µM)	4 (≈ 12.6 µM)	2 (≈ 6.28 µM)	4 (≈ 12.6 µM)	8 (≈ 25.1 µM)	4 (≈ 12.6 µM)	8 (≈ 25.1 µM)	32 (≈ 101 µM)	16 (≈ 50.3 µM)	2 (≈ 6.28 µM)		16		
COc1ccc(-c2nn(-c3ccc([N+](=O)[O-])cc3[N+](=O)[O-])cc2/C=N/NC(=N)N)cc1	4 (≈ 9.43 µM)	2 (≈ 4.71 µM)	86.5		4 (≈ 9.43 µM)		8 (≈ 18.9 µM)	4 (≈ 9.43 µM)	4 (≈ 9.43 µM)	4 (≈ 9.43 µM)	4 (≈ 9.43 µM)	8 (≈ 18.9 µM)	4 (≈ 9.43 µM)	8 (≈ 18.9 µM)	> 64	> 64	2 (≈ 4.71 µM)		16		
N=C(N)N/N=C/c1cn(-c2ccc([N+](=O)[O-])cc2[N+](=O)[O-])nc1-c1ccc(Br)cc1	2 (≈ 4.23 µM)	1 (≈ 2.11 µM)	69.6	2	2 (≈ 4.23 µM)		4 (≈ 8.45 µM)	2 (≈ 4.23 µM)	2 (≈ 4.23 µM)	2 (≈ 4.23 µM)	2 (≈ 4.23 µM)	4 (≈ 8.45 µM)	2 (≈ 4.23 µM)	2 (≈ 4.23 µM)	> 64	> 64	1 (≈ 2.11 µM)			4	Ratio [21]: 4; Ratio [22]: 64
N=C(N)N/N=C/c1cn(-c2ccc([N+](=O)[O-])cc2[N+](=O)[O-])nc1-c1cccc(Br)c1	2 (≈ 4.23 µM)	1 (≈ 2.11 µM)	81.7	2	1 (≈ 2.11 µM)	2	4 (≈ 8.45 µM)	2 (≈ 4.23 µM)	2 (≈ 4.23 µM)	1 (≈ 2.11 µM)	2 (≈ 4.23 µM)	4 (≈ 8.45 µM)	2 (≈ 4.23 µM)	4 (≈ 8.45 µM)	> 64	> 64	1 (≈ 2.11 µM)	2		4	Ratio [23]: 4; Ratio [21]: 4; Ratio [22]: 64
Cc1ccc(-c2nn(-c3ccc([N+](=O)[O-])cc3[N+](=O)[O-])cc2/C=N/NC(=N)N)c(C)c1	2 (≈ 4.73 µM)	2 (≈ 4.73 µM)	79.6		2 (≈ 4.73 µM)		8 (≈ 18.9 µM)	4 (≈ 9.47 µM)	4 (≈ 9.47 µM)	2 (≈ 4.73 µM)	2 (≈ 4.73 µM)	8 (≈ 18.9 µM)	4 (≈ 9.47 µM)	4 (≈ 9.47 µM)	> 64	> 64	2 (≈ 4.73 µM)		16		
N=C(N)N/N=C/c1cn(-c2ccc([N+](=O)[O-])cc2[N+](=O)[O-])nc1-c1ccc(F)cc1	4 (≈ 9.7 µM)	2 (≈ 4.85 µM)	61.9		4 (≈ 9.7 µM)		8 (≈ 19.4 µM)	4 (≈ 9.7 µM)	4 (≈ 9.7 µM)	4 (≈ 9.7 µM)	4 (≈ 9.7 µM)	8 (≈ 19.4 µM)	4 (≈ 9.7 µM)	8 (≈ 19.4 µM)	> 64	> 64	4 (≈ 9.7 µM)		16		
N=C(N)N/N=C/c1cn(-c2ccc([N+](=O)[O-])cc2[N+](=O)[O-])nc1-c1ccc(Cl)cc1	2 (≈ 4.66 µM)	2 (≈ 4.66 µM)	71.5	2	2 (≈ 4.66 µM)	2	8 (≈ 18.7 µM)	2 (≈ 4.66 µM)	2 (≈ 4.66 µM)	2 (≈ 4.66 µM)	2 (≈ 4.66 µM)	4 (≈ 9.33 µM)	2 (≈ 4.66 µM)	4 (≈ 9.33 µM)	> 64	> 64	2 (≈ 4.66 µM)	2	16	4	
N=C(N)N/N=C/c1cn(-c2ccc([N+](=O)[O-])cc2[N+](=O)[O-])nc1-c1cccc(Cl)c1	2 (≈ 4.66 µM)	1 (≈ 2.33 µM)	82.4	2	1 (≈ 2.33 µM)	2	4 (≈ 9.33 µM)	2 (≈ 4.66 µM)	2 (≈ 4.66 µM)	2 (≈ 4.66 µM)	2 (≈ 4.66 µM)	4 (≈ 9.33 µM)	2 (≈ 4.66 µM)	4 (≈ 9.33 µM)	> 64	> 64	1 (≈ 2.33 µM)	2		4	Ratio [23]: 4; Ratio [21]: 4; Ratio [22]: 64
